This is a sample that favours compounds with a hit; in the whole collection about 2.9% have one here.
T cruzi repl – inhibitors of intracellular T. cruzi growth, primary screen, luminescence, NIH3T3 host cells | 1.4% of 300,000 active | inhibition, % (no concentration beside the values) | AID 1885, 2009 | T. cruzi beta-gal in NIH3T3, 90 h;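 active means mean inhibition across valid replicates above about 55%, limit read from the data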;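 further: signal also drops with host cell toxicity which is not excluded here; higher percent means less beta-gal luminescence so fewer parasites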
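Read-out: Parasite load inhibition, % | Test system: Mouse NIH/3T3 fibroblasts infected with β-gal-expressing T. cruzi Tulahuen C4 | Amount: 5,000 cells/well | Medium: DMEM, 2% fetal bovine serum | Signal: GalScreen β-gal luminescence, detergent lysis, 60 min | Timing: 3 h attach, ≥90 h co-culture | Also added: Tulahuen C4 trypomastigotes, 5000/well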
NR1D1 modulator – modulators of Rev-erb alpha DNA binding, primary screen, biochemical, FITC-DNA, fluorescence polarization, uHTS | Rev-erbα–FITC-DNA binding, 90 min | 0.79% of 370,000 active | activity, % at 10 µM | Nuclear receptor subfamily 1 group D member 1 (Homo sapiens), P20393 | AID 1259318, 2017;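 active means activity above about 14%, limit read from the data; passing the limit was not always enough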
Target sequence (P20393 whole entry, looked up): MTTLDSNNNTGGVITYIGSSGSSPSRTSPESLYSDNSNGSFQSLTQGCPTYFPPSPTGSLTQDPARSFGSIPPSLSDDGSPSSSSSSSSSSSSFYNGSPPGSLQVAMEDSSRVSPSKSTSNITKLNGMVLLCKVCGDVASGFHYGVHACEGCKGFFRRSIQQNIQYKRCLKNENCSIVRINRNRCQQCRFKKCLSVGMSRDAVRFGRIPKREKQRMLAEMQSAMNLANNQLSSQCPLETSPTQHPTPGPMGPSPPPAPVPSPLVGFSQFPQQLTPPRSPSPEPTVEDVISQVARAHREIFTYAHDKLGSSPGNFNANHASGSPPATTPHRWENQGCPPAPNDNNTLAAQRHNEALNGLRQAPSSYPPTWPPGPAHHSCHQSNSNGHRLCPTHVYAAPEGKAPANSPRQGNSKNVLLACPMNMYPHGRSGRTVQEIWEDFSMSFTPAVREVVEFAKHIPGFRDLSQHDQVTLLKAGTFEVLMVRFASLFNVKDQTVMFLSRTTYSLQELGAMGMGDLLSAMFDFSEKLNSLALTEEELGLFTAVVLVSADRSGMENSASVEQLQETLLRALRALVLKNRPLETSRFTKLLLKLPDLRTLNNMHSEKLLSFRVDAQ
PG9 binder – binders of HIV-1 gp120 antibody PG9, primary screen, biochemical, TR-FRET. HIV-1 gp120 / PG9 antibody interaction. inhibition, % at 6.7 µM. TR-FRET gp120-PG9 antibody binding. 0.43% of 360,000 active; in the data active means inhibition above about 8.5%
beta cell repl – inducers of MIN6 beta-cell proliferation, primary screen, ATP luminescence, uHTS; MIN6 cells proliferation, ATPlite luminescence, 48 h; cells starved in 0.2% serum; 100% = growth in 10% serum; proliferation, % at 10 µM; 0.29% of 330,000 active;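 active means compounds whose signal lies at least 3.5 SD above the mean of all wells on their plate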
TAG inh – inhibitors of triacylglycerol accumulation, primary screen, cell-based, uHTS, fluorescence, H9c2; H9c2 cells, Nile Red lipid (TAG) fluorescence; cells loaded with 200 µM oleic acid; inhibition, % at 12.5 µM; 0.66% of 230,000 active;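 active means pattern-corrected inhibition of lipid staining of at least 50% with the nuclear-stain viability signal not falling by more than 50%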
hiPSC survival – enhancers of single-cell hiPSC survival, primary screen, ATPlite luminescence. 0.044% of 360,000 active. 100% = ROCK inhibitor wells, 0% = DMSO. survival enhancement, % at 20 µM; in the data active means survival enhancement above about 18%;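 further: cells exposed to compounds for 16 hours before the ATP read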
PG9 binder conf – binders of anti-gp120 antibody PG9, confirmation, biochemical, TR-FRET; shares compounds with PG9 binder; TR-FRET PG9 antibody binding; inhibition, % at 6.7 µM; 90% of 1,500 active; AID 651571, 2012; in the data active means inhibition above about 9%
PGV04 counter – binders of control antibody PGV04, counter-screen for PG9 antibody binder project, biochemical, TR-FRET, distinct HIV envelope site; TR-FRET PGV04 antibody-gp120 binding; inhibition, % at 6.7 µM; 95% of 1,500 active; shares compounds with PG9 binder; in the data active means inhibition above about 9.5%
Large screens that a line does not name were inactive (follow-up assays come after a bar, where shown).

O=C(CSc1nc2ccccc2c(=O)n1Cc1ccccc1)NCc1ccco1	PG9 binder 20.1 (no result: TAG inh) | PG9 binder conf 20.8 | PGV04 counter 24.5
CCSc1ccc([C@@H]2[C@@H]3C(=O)N(CC)C(=O)[C@@H]3[C@]3(C(=O)OC)CCCCN23)cc1	none
O=Cc1ccccc1OCCOc1ccc([N+](=O)[O-])cc1	none
CCN(CC)CCCN1C(=O)C(O)=C(C(=O)c2cc3cccc(OC)c3o2)C1c1ccncc1 (stereo unspecified)	PG9 binder 15 (no result: TAG inh) | PG9 binder conf 26 | PGV04 counter 37
COC(=O)c1ccc(CNC(=O)COC(=O)c2ccc(N(C)C)cc2)cc1	PG9 binder 26.2 | PG9 binder conf 23.8 | PGV04 counter 39.0
COc1ccccc1-c1nc(SCC(=O)NCc2ccco2)c2c(=O)n(C)c(=O)n(C)c2n1	PG9 binder 28 | PG9 binder conf 26 | PGV04 counter 30
Cc1cc(C)c2nc(-c3ccccn3)cc(C(=O)NCCc3ccc(S(N)(=O)=O)cc3)c2c1	PG9 binder 29.9 | PG9 binder conf 23.4 | PGV04 counter 39.9
O=C(COc1ccccc1)Nc1ccc(-c2nnc(-c3ccco3)o2)cc1	PG9 binder 70 | PG9 binder conf 55 | PGV04 counter 72
COc1ccc(C(=O)COC(=O)C(CCSC)NC(=O)COc2ccccc2)c(OC)c1 (stereo unspecified)	none
COc1ccccc1C1C(C(=O)c2cc3ccccc3o2)=C(O)C(=O)N1c1cc(C)on1 (stereo unspecified)	PG9 binder 10 (no result: TAG inh) | PG9 binder conf 18 | PGV04 counter 32
CC(=O)c1sc(NC(=O)C2CSC3(C)CCC(=O)N23)nc1-c1ccccc1 (stereo unspecified)	none
NC(=O)C1CCN(c2ccc(S(=O)(=O)N3CCC(Cc4ccccc4)CC3)cn2)CC1	PG9 binder 14 | PG9 binder conf 24 | PGV04 counter 34
CCCCCC(=O)N1C[C@@H](n2cc(C3CC3)nn2)[C@H](O)C[C@@H]1c1ccc(OC)cc1	none (no result: T cruzi repl, beta cell repl)
COC(=O)C1=C(C)N(Cc2ccccc2)C(=S)N[C@H]1c1ccc(Br)cc1	none (no result: T cruzi repl)
CN1CCN(C(=O)C2CC(=O)N(c3ccc(F)c(Cl)c3)C2)CC1 (stereo unspecified)	none
CC(C)NC(=O)NC(=O)CSc1ccc(S(=O)(=O)N2CCCC2)cn1	none (no result: T cruzi repl)
Clc1ccsc1-c1ccnc(-n2cccc2)n1	none
COc1ccc(C(=O)C(CN2CCOCC2)c2ccccc2)cc1 (stereo unspecified)	none (no result: TAG inh)
CN(C)C(=O)CSc1nc(-c2ccccc2)c(-c2ccccc2)o1	none
O=C1CN(C(=O)COC(=O)c2cccc(S(=O)(=O)NCc3ccccc3)c2)c2ccccc2N1	none
O=C1c2ccccc2C(=O)N1CCc1csc(-c2cccc(Cl)c2)n1	none (no result: TAG inh)
Cc1ccc(-c2nc3cccnc3s2)cc1NS(C)(=O)=O	PG9 binder 9.2 | PG9 binder conf 29 | PGV04 counter 34
COc1ccc(/C=C(/NC(=O)c2ccc(Br)cc2)C(=O)Nc2cccc(C(=O)O)c2)cc1	none (no result: T cruzi repl, beta cell repl)
O=C(OCc1ccccc1)Oc1cncc(C(=O)O)c1	none (no result: TAG inh)
Cn1c(SC2CCCCC2=O)nnc1-c1ccncc1 (stereo unspecified)	none (no result: TAG inh)
N=c1sccn1CC(=O)Nc1ccc([N+](=O)[O-])cc1Cl	none
COc1cc(CC(=O)Nc2sc3c(c2C(N)=O)CCCC3)cc(OC)c1OC	PG9 binder 9.3 (no result: TAG inh) | PG9 binder conf 17 | PGV04 counter 23
CCOc1cccc2cc(C(=O)NC(C)c3ccccc3)c(=N)oc12 (stereo unspecified)	PG9 binder 9.0 (no result: TAG inh) | PG9 binder conf 9.2 | PGV04 counter 15
CCOc1ccc2nc(NCCNC(=O)Nc3cccc(C)c3)c(C#N)cc2c1	PG9 binder 9.8 | PG9 binder conf 15 | PGV04 counter 32
Cc1cc(OC(=O)c2cc(Cl)ccc2Cl)c([N+](=O)[O-])c(=O)[nH]1	PG9 binder 30.3 | PG9 binder conf inactive | PGV04 counter 11.2
CC(=O)c1ccc(NC(=O)c2ccc(-n3cnnn3)cc2)cc1	PG9 binder 17 (no result: T cruzi repl) | PG9 binder conf 33 | PGV04 counter 46
Fc1cccc(COc2ccccc2CNc2ccccc2)c1	none (no result: beta cell repl, TAG inh)
Cc1cc(C)cc(-c2nnc(SCC(=O)Nc3cc(C)on3)o2)c1	PG9 binder 13.7 (no result: T cruzi repl) | PG9 binder conf 21.6 | PGV04 counter 33.8
Cc1cc(SCC(=O)NC2(C#N)CCCCC2)nc2c(C)cccc12	PG9 binder 23 | PG9 binder conf 31 | PGV04 counter 37
CN(C)C(=O)c1ccc(NS(=O)(=O)c2ccc3c(c2)OCCO3)cc1	none
CCOc1cc(C2C(C#N)=C(N)SC(N)=C2C#N)ccc1OCCN1CCOCC1	PG9 binder 13.1 (no result: TAG inh) | PG9 binder conf 14.9 | PGV04 counter 20.9
CCOC(=O)c1c(C)[nH]c(C(=O)COC(=O)c2ccc(F)c(S(=O)(=O)N3CCOCC3)c2)c1C	PG9 binder 17.3 (no result: TAG inh) | PG9 binder conf 29.1 | PGV04 counter 40.2
Cc1csc(NC(=O)CSc2nc3ccccc3c3c2CCCC3)n1	none
Cc1ccc(S(=O)(=O)N2CCC(C(=O)N3CCN(c4ccccn4)CC3)CC2)cc1	none
O=C(CNC(=O)c1cccc(OC(F)F)c1)OCC(=O)c1ccccc1	none
COc1cccc(C2C(C(=O)c3cc4ccccc4o3)=C(O)C(=O)N2CCN2CCOCC2)c1 (stereo unspecified)	PG9 binder 15 (no result: TAG inh) | PG9 binder conf 31 | PGV04 counter 54

Screening data (PubChem)
